PubChem BioAssay
Activity calls are given as the source filed them.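 How the source made its calls, unless noted: active means viability at or below 30% in both replicate assays; inconclusive means viability at or below 30% in just one of the two assays; inactive means the rest.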

What was measured:
[1] = reducers of endogenous Her2 protein level, primary screen, SKBR3 breast tumor cells, AlphaScreen, ATP viability (AID 461;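 active means Her2 level under about 52% in both replicate screens, with viability over 70% of control, limit read from the data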;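 on Her2 level: lower value means less Her2 protein in the cells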;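 on viability: percent of carrier control wells set as 100% viability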); details: 18-24 h, measured here: SKBR3 viability, ATP luminescence, at 10 µM
[2] = target: Receptor tyrosine-protein kinase erbB-2 (Homo sapiens) (UniProt P04626); assay: as above; details: 18-24 h, at 10 µM, stronger effect = lower value
Chain of Receptor tyrosine-protein kinase erbB-2 (Homo sapiens) (P04626 whole entry, looked up): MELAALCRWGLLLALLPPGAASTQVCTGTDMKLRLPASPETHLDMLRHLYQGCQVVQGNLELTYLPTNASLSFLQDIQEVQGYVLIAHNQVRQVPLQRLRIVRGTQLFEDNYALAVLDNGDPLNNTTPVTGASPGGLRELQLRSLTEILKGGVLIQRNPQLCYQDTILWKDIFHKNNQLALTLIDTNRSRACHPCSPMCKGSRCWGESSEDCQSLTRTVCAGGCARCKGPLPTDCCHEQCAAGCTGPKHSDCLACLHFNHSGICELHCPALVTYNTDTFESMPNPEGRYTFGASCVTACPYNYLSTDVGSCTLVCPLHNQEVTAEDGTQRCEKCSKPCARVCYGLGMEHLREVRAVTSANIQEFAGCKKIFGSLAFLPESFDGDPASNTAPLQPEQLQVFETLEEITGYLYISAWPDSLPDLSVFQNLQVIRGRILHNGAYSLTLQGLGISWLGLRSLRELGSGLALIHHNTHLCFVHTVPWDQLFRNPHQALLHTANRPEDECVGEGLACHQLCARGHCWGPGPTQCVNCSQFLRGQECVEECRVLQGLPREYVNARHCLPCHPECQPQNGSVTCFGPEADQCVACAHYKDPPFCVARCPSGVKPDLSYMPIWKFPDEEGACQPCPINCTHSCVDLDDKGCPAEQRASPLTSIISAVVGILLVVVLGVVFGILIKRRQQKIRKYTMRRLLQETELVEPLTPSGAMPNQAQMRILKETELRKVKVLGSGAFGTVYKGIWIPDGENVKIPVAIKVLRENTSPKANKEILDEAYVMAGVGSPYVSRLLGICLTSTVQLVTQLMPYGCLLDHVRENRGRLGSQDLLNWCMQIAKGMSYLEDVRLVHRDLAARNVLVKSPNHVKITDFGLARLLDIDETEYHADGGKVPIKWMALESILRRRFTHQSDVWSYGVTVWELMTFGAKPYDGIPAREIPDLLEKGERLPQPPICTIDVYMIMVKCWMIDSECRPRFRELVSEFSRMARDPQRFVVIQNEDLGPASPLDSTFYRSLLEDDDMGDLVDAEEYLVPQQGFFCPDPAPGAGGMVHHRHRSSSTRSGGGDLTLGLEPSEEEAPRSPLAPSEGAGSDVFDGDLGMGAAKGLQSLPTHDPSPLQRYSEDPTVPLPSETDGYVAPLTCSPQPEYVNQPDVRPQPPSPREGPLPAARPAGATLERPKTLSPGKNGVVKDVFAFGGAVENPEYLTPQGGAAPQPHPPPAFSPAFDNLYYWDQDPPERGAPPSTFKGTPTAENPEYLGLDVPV

[3] = SK-BR-3 cell growth inhibitors, pilot screen, 24 h, human (AID 572;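 active means viability at or below 10% of carrier control in both of two separate runs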;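 further: compound exposure lasted between 18 and 24 h rather than exactly 24 h; 100% = carrier-treated control wells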); details: SK-BR-3 viability, CellTiter-Glo luminescence, at 10 µM, stronger effect = lower value
[4] = HUVEC growth inhibition – cell-based, human, primary screen (AID 575); details: HUVEC proliferation, CellTiter-Glo luminescence, 72 h; at 10 µM; stronger effect = lower value;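 further: 100% = median of untreated cell wells with 0.1% DMSO on each plate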
In short: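 Test system: HUVEC primary cells. Quantity: 1250 endothelial cells in each well. Dosing: single-point 10 µM, DMSO 0.1% final. Incubation: 72 h treatment at 37 °C. Measured by: CTG luminescence. Control set: DMSO cell controls and MePR drug controls. Plate: collagen-coated 384-well format.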

[5] = growth inhibitors of H69AR lung tumor, primary screen, human, duplicate replicates (AID 580;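 active means viability at or under a set limit in both replicates, limit being median viability minus 3 SD, cut at about 48% in these data, passing the limit was not always enough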;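 further: 100% = mean luminescence of untreated wells and 0% = no signal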); details: H69AR lung tumor cells viability, ATP luminescence, 72 h; at 10 µM; stronger effect = lower value
[6] = reversal of MRP1-mediated doxorubicin resistance, pilot screen, H69AR cells, doxorubicin co-treatment (AID 601;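 active means viability loss from added drug above about 55%, and viability with drug at most 40%, in both replicates, limit read from the data, passing the limit was not always enough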); details: CellTiter-Glo, 72 h, at 10 µM; for differential viability (reversal): stronger effect = higher value
[7] = 384-well plate pilot, post-Golgi transport modulator project, inhibition of yeast transport mutant growth (AID 636; in the data active means inhibition above about 31%); details: absorbance 615 nm, about 18 h, stronger effect = higher value
[8] = growth suppression of yeast trafficking mutant, preliminary HTS, modulators of trafficking downstream of Golgi apparatus project, 1536-format plate, OD 615 nm (AID 637; in the data active means inhibition above about 30%); details: yeast transport mutant growth, absorbance 615 nm, 18 h; stronger effect = higher value
[9] = H69AR cells + 2 uM doxorubicin, measured here: viability with 2 uM doxorubicin, stronger effect = lower value
[10] = H69AR cells, compound alone cytotoxicity

Row | SMILES | viability [1] [%] | Her2 level [2] | viability [3] | viability [4] | viability [5] | differential viability (reversal) ([6]; H69AR cells + 2 uM doxorubicin) | viability [6, 9] [%] | viability [6, 10] [%] | inhibition [7] | inhibition [8]
1 | COc1nc(OC)nc(N2CCC(C(=O)NC3CCCCCC3)CC2)n1 | 95.5 | 102% (inactive) | 95.5% (inactive) | 104% (inactive) | 105% (inactive) | 4.45% (inactive) | 100 | 105 | 3.6% (inactive) | -2.3% (inactive)
2 | COc1ccc(-c2noc(CSc3nc(N)c(-c4ccccc4)c(=O)[nH]3)n2)cc1OC | 106 | 94.5% (inactive) | 106% (inactive) | 94.6% (inactive) | 84.7% (inactive) | -0.7% (inactive) | 85.4 | 84.7 | -4.13% (inactive) | -3.97% (inactive)
3 | Cc1cc(NC(=O)CCC(=O)N(CCc2ccccc2)C(C(=O)NC2CCCC2)c2ccco2)no1 (stereo not given) | 85.5 | 99% (inactive) | 85.5% (inactive) | 79.2% (inactive) | 99.2% (inactive) | 4.1% (inactive) | 95.1 | 99.2 | 1.47% (inactive) | -2.13% (inactive)
4 | Oc1ccc2cccnc2c1 | 94.5 | 108% (inactive) | 94.5% (inactive) | 107% (inactive) | 106% (inactive) | 5.68% (inactive) | 100 | 106 | -4.8% (inactive) | -8.41% (inactive)
5 | O=C(CCCn1c(=S)[nH]c2ccccc2c1=O)N1CCCCC1 | 86 | 108% (inactive) | 86% (inactive) | 87.1% (inactive) | 96.8% (inactive) | 6.58% (inactive) | 90.2 | 96.8 | -2.63% (inactive) | -8.1% (inactive)
6 | Cc1cccc(-c2cc3nc4c(c(N5CCC6(CC5)OCCO6)n3n2)CCCC4)c1 | 80.5 | 100% (inactive) | 80.5% (inactive) | 77.8% (inactive) | 83.9% (inactive) | -9.12% (inactive) | 93 | 83.9 | -2.13% (inactive) | 9.37% (inactive)
7 | CCOc1ccc2[nH]c(=O)c(CN(Cc3ccccc3)C(=O)N3CCCC3)cc2c1 | 100 | 77% (inactive) | 100% (inactive) | 78.4% (inactive) | 82.1% (inactive) | 1.97% (inactive) | 80.1 | 82.1 | -2.5% (inactive) | -1.9% (inactive)
8 | COCc1ccccc1Cn1cnc2c1c(=O)n(C)c(=O)n2C | 99 | 77.5% (inactive) | 99% (inactive) | 85.8% (inactive) | 101% (inactive) | 8.8% (inactive) | 92.7 | 101 | -5% (inactive) | 0.49% (inactive)
9 | Cc1c(C(=O)N2CCCC2)sc(NC(=O)c2cccs2)c1C#N | 106 | 91.5% (inactive) | 106% (inactive) | 98.1% (inactive) | 89.9% (inactive) | -0.35% (inactive) | 90.2 | 89.9 | -3.6% (inactive) | -5.81% (inactive)
10 | CCOP(=O)(c1ccc(N(C)C)cc1)C(O)c1cc(OC)c(OC)c(OC)c1 (stereo not given) | 76.5 | 80% (inactive) | 76.5% (inactive) | 80.6% (inactive) | 87.4% (inactive) | -0.05% (inactive) | 87.4 | 87.4 | -3.68% (inactive) | -2.38% (inactive)
11 | Cc1ccc2cc(CN(CC3CCCO3)S(=O)(=O)c3ccc4c(c3)OCCO4)c(=O)[nH]c2c1C (stereo not given) | 86.5 | 80% (inactive) | 86.5% (inactive) | 84.1% (inactive) | 86.1% (inactive) | 3.25% (inactive) | 82.9 | 86.1 | -5.07% (inactive) | -6.03% (inactive)
12 | CCCCC(O)(C(NC=O)C(=O)OC)C(F)(F)F (stereo not given) | 95.5 | 85% (inactive) | 95.5% (inactive) | 108% (inactive) | 99.4% (inactive) | 3.77% (inactive) | 95.7 | 99.4 | -2.27% (inactive) | 7.58% (inactive)
13 | C/C=C(\C)c1nnc(NC(=O)C(C)C)s1 | 92.5 | 82.5% (inactive) | 92.5% (inactive) | 101% (inactive) | 98.7% (inactive) | 9.51% (inactive) | 89.2 | 98.7 | -4.05% (inactive) | 2.79% (inactive)
14 | CN=C1CC(C)(C)CC(=O)/C1=C(/O)CCC(=O)NC | 104 | 84% (inactive) | 104% (inactive) | 95.5% (inactive) | 102% (inactive) | 10.2% (inactive) | 92.1 | 102 | -2.63% (inactive) | -3.97% (inactive)
15 | CCOC(=O)CSc1nc2c(c(-c3ccc(C)o3)c1C#N)CCCC2 | 89.5 | 88.5% (inactive) | 89.5% (inactive) | 65.8% (inactive) | 73.8% (inactive) | 6.76% (inactive) | 67 | 73.8 | 0.26% (inactive) | -2.46% (inactive)
16 | COCCN(CCOC)S(=O)(=O)c1ccc(C(=O)Nc2nnc(C3CC3)o2)cc1 | 75 | 86% (inactive) | 75% (inactive) | 80.5% (inactive) | 82.7% (inactive) | -1.53% (inactive) | 84.2 | 82.7 | -3.65% (inactive) | 1.48% (inactive)
17 | CCSc1nnc2c(n1)OC=Nc1ccc(Br)cc1-2 | 92.5 | 86% (inactive) | 92.5% (inactive) | 79.3% (inactive) | 99.7% (inactive) | 12.9% (inactive) | 86.7 | 99.7 | -0.66% (inactive) | -4.67% (inactive)
18 | O=C(NCc1ccc2c(c1)OCO2)c1cc2n(n1)C(C(F)(F)F)CC(c1ccc3c(c1)OCO3)N2 (stereo not given) | 98 | 82% (inactive) | 98% (inactive) | 73.8% (inactive) | 84.2% (inactive) | 9.51% (inactive) | 74.7 | 84.2 | -2.89% (inactive) | 5% (inactive)
19 | CSc1cccc(NC(=O)C2CCCN2S(=O)(=O)c2ccc3c(c2)CCC(=O)N3)c1 (stereo not given) | 93 | 93.5% (inactive) | 93% (inactive) | 94.7% (inactive) | 89% (inactive) | 0.435% (inactive) | 88.6 | 89 | -4.21% (inactive) | -8.73% (inactive)
20 | CCC(C)(C)n1nnnc1C(c1ccc(OC)c(OC)c1)N1CCN(c2ccc(F)cc2)CC1 (stereo not given) | 80 | 93.5% (inactive) | 80% (inactive) | 89.2% (inactive) | 85.8% (inactive) | 31.3% (inactive) | 54.5 | 85.8 | -1.95% (inactive) | 2% (inactive)
21 | Cc1c2c(nc3nc4ccccc4n13)CC(C)(C)CC2=O | 130 | 100% (inactive) | 130% (inactive) | 91.1% (inactive) | 70.9% (inactive) | 36.9% (inactive) | 34 | 70.9 | -3.42% (inactive) | 4.43% (inactive)
22 | CCCCOc1ccccc1C(=O)NCCCC(=O)O | 92.5 | 80.5% (inactive) | 92.5% (inactive) | 95.4% (inactive) | 87.1% (inactive) | 7.52% (inactive) | 79.6 | 87.1 | -4.08% (inactive) | -0.55% (inactive)
23 | CCC1CCCCN1S(=O)(=O)c1ccc(C(=O)Nc2nnc(-c3cccs3)o2)cc1 (stereo not given) | 79.5 | 91.5% (inactive) | 79.5% (inactive) | 3.2% (active) | 16.7% (active) | -28.1% (inactive) | 44.9 | 16.7 | -8.68% (inactive) | 9.64% (inactive)
24 | CC(C)(C)C(=O)Oc1cc(N)n(S(=O)(=O)c2ccccc2)n1 | 93.5 | 101% (inactive) | 93.5% (inactive) | 102% (inactive) | 87.1% (inactive) | 3.59% (inactive) | 83.5 | 87.1 | 0.53% (inactive) | -5.27% (inactive)
25 | O=C(Nc1cccc(C(=O)N2CCOCC2)c1)c1cccnc1 | 99.5 | 118% (inactive) | 99.5% (inactive) | 91% (inactive) | 91.2% (inactive) | -9.23% (inactive) | 100 | 91.2 | -6.18% (inactive) | -3.11% (inactive)
26 | CCCN1CCC(NC(=O)Nc2ccc(OC)c(OC)c2)CC1 | 124 | 96.5% (inactive) | 124% (inactive) | 111% (inactive) | 90.7% (inactive) | 4.61% (inactive) | 86.1 | 90.7 | -1.69% (inactive) | -2.33% (inactive)
27 | CCOC(=O)N1CCN(C(=O)CN2C(=O)COc3ccc(C)cc32)CC1 | 98 | 94.5% (inactive) | 98% (inactive) | 95.7% (inactive) | 94.2% (inactive) | 1.89% (inactive) | 92.3 | 94.2 | -2.89% (inactive) | 6% (inactive)
28 | CCn1nc(CC(=O)Nc2nnc(CC(=O)N3CCCCC3)s2)c2ccccc2c1=O | 96 | 102% (inactive) | 96% (inactive) | 84.4% (inactive) | 97.5% (inactive) | 4.77% (inactive) | 92.7 | 97.5 | -0.52% (inactive) | -4.83% (inactive)
29 | Cc1c(C(=O)NCc2cccnc2)oc2ccc(S(=O)(=O)N3CCCCC3)cc12 | 71.5 | 89% (inactive) | 71.5% (inactive) | 65.6% (inactive) | 70.5% (inactive) | -20.9% (inactive) | 91.4 | 70.5 | -0.39% (inactive) | 4.1% (inactive)
